Data on one compound can be found in ChEMBL document CHEMBL1126650, “Synthesis and structure-activity relationships of novel benzimidazole and imidazo[4,5-b]pyridine acid derivatives as thromboxane A2 receptor antagonists” (J Med Chem, 1993).

For assay [1], the system named is Cavia porcellus. The assay can be described thus: In vivo inhibition of […]- epoxymethano-PGH2 (1 uM) induced platelet aggregation of guinea pig platelet-rich plasma (PRP) 1 hr after per os administration at 0.3 mg/kg po. It is filed as functional. In outline: (§1)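 Guinea pigs dosed orally. Platelet-rich plasma taken 1 h later and aggregation triggered with 11,9-epoxymethano-PGH2 (U-IPA) at 1 µM.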

The target in assay [2] is T1, Thromboxane A2 receptor (Homo sapiens) (UniProt P21731).
T1 sequence (whole entry): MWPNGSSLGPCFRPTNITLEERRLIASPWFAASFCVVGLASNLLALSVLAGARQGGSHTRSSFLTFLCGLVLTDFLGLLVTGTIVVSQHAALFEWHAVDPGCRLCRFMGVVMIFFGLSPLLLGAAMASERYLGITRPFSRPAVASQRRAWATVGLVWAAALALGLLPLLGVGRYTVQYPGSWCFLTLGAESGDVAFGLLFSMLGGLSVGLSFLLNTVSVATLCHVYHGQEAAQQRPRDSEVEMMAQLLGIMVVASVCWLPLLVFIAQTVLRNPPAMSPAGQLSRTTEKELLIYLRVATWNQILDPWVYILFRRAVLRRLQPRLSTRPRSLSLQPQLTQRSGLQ
Nature of the assay: Tested in vitro for percent inhibition against TXA2 / PGH-2 receptor using [125I]PTA-OH in human platelets at 10 e-7 M. In outline:
(§2)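 Washed human platelets from volunteer blood drawn into EDTA 5 mM and indomethacin 20 µM (final); PRP at 200 g, pellet at 2000 g. 5 × 10^7 platelets incubated 30 min at 37 °C with 0.1 nM [125I]PTA-OH in Tris/NaCl/dextrose/indomethacin buffer, pH 7.4. Screening at 10^-7 and 10^-5 M. Filtration, gamma counting. Nonspecific binding set by a tetrahydrocarbazole-acetic acid antagonist. Triplicate.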

The next assay concerns the target T2, Thromboxane A2 receptor (Homo sapiens, UniProt P21731).
T2 sequence (P21731 whole entry): T1 sequence (whole entry)
The assay can be described thus: Tested in vitro for inhibition constant against TXA2 / PGH-2 receptor using [125I]PTA-OH binding affinity to human platelets.

In assay [3] the target is T1, Thromboxane A2 receptor (Homo sapiens). Nature of the assay: In vitro for percent inhibition against TXA2 / PGH-2 receptor using [125I]PTA-OH in human platelets at 10 e-5 M. In outline: as §2
Assay [4] has as its system Cavia porcellus. Nature of the assay: In vivo inhibition of […]- epoxymethano-PGH2 (1 uM) induced platelet aggregation of guinea pig platelet-rich plasma (PRP) 1 hr after per os administration at 1 mg/kg po. It is filed as functional. A digest of the protocol:
as §1

`CC(C)(CC(=O)O)Cc1nc2cc(Cl)cnc2n1Cc1ccc(Cl)cc1` [MIPITROBAN]: testing at 0.3 mg/kg in the assay on Cavia porcellus [1] gave an inhibition in vivo of 44%. For the same compound, the inhibition (in general, how much of the control response was suppressed) in assay [2] was 97%; in assay [3], 100%. For the same compound, on Thromboxane A2 receptor, the inhibitory constant (Ki) – broadly, a dissociation constant, usually derived from enzyme kinetics or from competition with a known ligand – is 21 nM. In the assay on Cavia porcellus [4], the inhibition in vivo – broadly, the relative decrease from the control value, in per cent – at 1 mg/kg was determined as 81%.
